Results on six compounds are retold here after ChEMBL document CHEMBL2069211, “Busseihydroquinones A-D from the roots of Pentas bussei” (J Nat Prod, 2012).

Data set [1] deals with Candida albicans. Nature of the data set: Antimicrobial activity against Candida albicans at 0.1 mg/disc incubated for 24 to 72 hrs by disc diffusion assay. Type of data set: functional, organism-based. The essentials: (§1)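 Paper discs loaded with sample are laid on seeded agar plates, in triplicate under sterile conditions. Incubation is at 37 °C for E. coli, S. aureus and C. albicans, and at 25 °C for A. niger. Streptomycin (bacteria) and nystatin (fungi) serve as standards at 0.1 mg/100 μL. Sample solvents serve as controls.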
On the technique in general: Agar diffusion results depend on both activity and mobility in agar.

The subject of data set [2] is Escherichia coli. Nature of the data set: Antimicrobial activity against Escherichia coli at 0.1 mg/disc incubated for 24 to 72 hrs by disc diffusion assay. Type of data set: functional, organism-based. The essentials:
as §1

Data set [3] is described as follows: Selectivity index, ratio of LD50 for human MCF7 cells to IC50 for chloroquine-sensitive Plasmodium falciparum D6. Type of data set: toxicity, cell-based. Conditions: read-out: Selectivity Index. The essentials: (§2)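 The selectivity index is the MCF-7 LD50 (48 h PrestoBlue assay) divided by the P. falciparum IC50 (SYBR Green I assay) for the same strain.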
Data set [4] deals with Plasmodium falciparum. Nature of the data set: Antiplasmodial activity against chloroquine-sensitive Plasmodium falciparum D6 by SYBR green I-based assay. Type of data set: functional, organism-based. The essentials: (§3)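 Drug susceptibility is measured with the SYBR Green I-based in vitro malaria assay. Chloroquine and mefloquine run alongside as reference drugs. IC50 is the mean of at least 3 independent experiments.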

The subject of data set [5] is Plasmodium falciparum. Nature of the data set: Antiplasmodial activity against chloroquine-resistant Plasmodium falciparum W2 by SYBR green I-based assay. Type of data set: functional, organism-based. The essentials: as §3
The subject of data set [6] is Aspergillus niger. Nature of the data set: Antimicrobial activity against Aspergillus niger at 0.1 mg/disc incubated for 24 to 72 hrs by disc diffusion assay. Type of data set: functional, organism-based. Summed up: as §1
Data set [7] can be described thus: Selectivity index, ratio of LD50 for human MCF7 cells to IC50 for chloroquine-resistant Plasmodium falciparum W2. The format is toxicity, cell-based. Conditions: read-out: Selectivity Index. Summed up: as §2
Data set [8] deals with Staphylococcus aureus. Nature of the data set: Antimicrobial activity against Staphylococcus aureus at 0.1 mg/disc incubated for 24 to 72 hrs by disc diffusion assay. Type of data set: functional, organism-based. The essentials:
as §1

Data set [9] can be described thus: Toxicity against human MCF7 cells incubated for 48 hrs by PrestoBlue cell viability reagent based assay. The settings on record: read-out: LD50. Summed up: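 MCF-7 cells are grown in DMEM with 10% FBS, 2 mM L-glutamine and penicillin/streptomycin at 37 °C in 5% CO2. They are seeded for exponential growth and preincubated 24 h. Drug or DMSO vehicle (0.1% or 1.0% v/v) is then added for 48 h. PrestoBlue absorbance is read at 570 nm (600 nm reference). Viability is expressed as % of vehicle, six replicates, with repeated independent experiments.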

Molecules are shown by their SMILES. Active and inactive are the calls of the source. The calls are words filed in the database; no cut-off is given here.

The IC50 is the concentration needed to halve the response being measured. Lower therefore signals greater potency. As for `COC(=O)c1cc(OC)c2cc(OC)c(OC)c(O)c2c1O` [BUSSEIHYDROQUINONE A], the “inhibition zone (IZ)” value in [1], in data set [2], in data set [6] and in data set [8] was “inactive” in each case. For the same compound, the selectivity ratio was 8.44 in [3] and 2.11 in [7]. In addition, the values for the IC50 in [4] and in data set [5] were 36 µM and 144 µM, respectively. In addition, the CC50 at 48 h in [9] turned out to be 304 µM.
In turn, `OC(c1cc(C(F)(F)F)nc2c(C(F)(F)F)cccc12)C1CCCCN1` (stereo unspecified) [MEFLOQUINE] gave a 50% inhibitory concentration (IC50) in [4] of 0.029 µM.
As for `COc1cc(C(=O)O)c(O)c2ccc3c(c12)C=CC(C)(CCC=C(C)C)O3` (racemic) [BUSSEIHYDROQUINONE C], the “inhibition zone (IZ)” value in data set [1], in [2], in data set [6] and in data set [8] was “inactive” throughout. Moreover, the selectivity ratio in data set [3] is more than 8.32; in [7] it was more than 4.52. In addition, the values for the IC50 in data set [4] and in data set [5] were 32.6 µM and 60.1 µM, respectively. For the same compound, the CC50 at 48 h in [9] was more than 272 µM.
As for `COc1cc(C(=O)O)c(O)c2ccc3c(c12)C=C1/C(=C(\C)C=O)CCC1(C)O3` (racemic) [BUSSEIHYDROQUINONE D], the “inhibition zone (IZ)” value in data set [1], in [2], in [6] and in data set [8] was “inactive” throughout. Besides, the selectivity ratio in [3] is more than 13.4; in [7], more than 3.27. Also, the results for the 50% inhibitory concentration (IC50) in [4] and in data set [5] were 19.6 µM and 80.1 µM, respectively. Moreover, the CC50 at 48 h in [9] is more than 262 µM.
On to `COc1cc(C(=O)O)c(O)c2ccc3c(c12)C=CC(C)(C)O3` [BUSSEIHYDROQUINONE B], for which the “inhibition zone (IZ)” value in [1], in data set [2], in data set [6] and in data set [8] was “inactive” each time. Moreover, the selectivity ratio is 13.4 in data set [3] and 2.96 in data set [7]. Further, the results for the half-inhibitory concentration (IC50) in data set [4] and in data set [5] were 27.8 µM and 126 µM, respectively. For the same compound, the CC50 at 48 h in data set [9] stood at 374 µM.
`COC(=O)c1cc(OC)c2cc(O)c3c(c2c1O)C=CC(C)(CCC=C(C)C)O3` (racemic): the “inhibition zone (IZ)” value in data set [1], in data set [2], in data set [6] and in data set [8] was “inactive” each time. Moreover, the selectivity ratio in data set [3] came out at 2.83; in data set [7], 1.02. The 50% inhibitory concentration (IC50) came out at 30.6 µM in data set [4] and 85 µM in data set [5]. In data set [9], the CC50 at 48 h was 86.4 µM.
